This note sets out measurements from ChEMBL document CHEMBL1287755, “Design, synthesis and inhibition activity of novel cyclic peptides against protein tyrosine phosphatase A from Mycobacterium tuberculosis” (Bioorg Med Chem, 2010).

Each structure is given as a SMILES string.

The target of the first experiment is T1, Low molecular weight protein-tyrosine phosphatase A (Mycobacterium tuberculosis, UniProt P9WIA1).
T1 sequence (P9WIA1 whole entry): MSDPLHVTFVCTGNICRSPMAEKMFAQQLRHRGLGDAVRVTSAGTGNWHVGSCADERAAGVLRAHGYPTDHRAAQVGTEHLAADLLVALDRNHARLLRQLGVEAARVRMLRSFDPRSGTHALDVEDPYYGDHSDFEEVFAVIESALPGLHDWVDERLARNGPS
Briefly: Inhibition of Mycobacterium tuberculosis recombinant protein tyrosine phosphatase A by Lineweaver-Burke plot analysis. Summed up:
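Recombinant wild-type MPtpA (purified, purity by SDS-PAGE, concentration from A280) held at 1 µM. Phosphatase activity measured at 25 °C in 0.1 M Tris, 0.15 M NaCl, 1 mM EDTA, pH 7.5, with pNPP substrate. p-Nitrophenol release read at 405 nm. Inhibitors added from methanol, final methanol ≤3% v/v. Inhibitor typically 10–50 µM, substrate 100–300 µM. Triplicate assays. Mode of inhibition from double-reciprocal plots. Ki taken from a plot of Km/Vmax versus [I].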
For `O=C1CC[C@H](C(=O)O)NC(=O)[C@@H]([C@@H](Nc2ccccc2)c2ccccc2)CN1`, the inhibitory constant (Ki) (as a rule, a dissociation constant, usually derived from enzyme kinetics or from competition with a known ligand) was 36.3 µM.

For the molecule `O=C1CNC(=O)CNC(=O)[C@@H]([C@@H](Nc2ccccc2)c2ccccc2)CN1`, the inhibition constant (Ki) came to 85.5 µM.

Take `C[C@@H]1NC(=O)[C@H](C)NC(=O)[C@H](C)NC(=O)[C@@H]([C@@H](Nc2ccccc2)c2ccccc2)CNC1=O`: the Ki came to 199 µM.

Turning to `O=C1CNC(=O)[C@H](Cc2ccc(O)cc2)NC(=O)[C@@H]([C@@H](Nc2ccccc2)c2ccccc2)CN1`, the inhibition constant Ki was determined as 8 µM.

For the molecule `O=C1CNC(=O)CNC(=O)[C@@H]([C@@H](Nc2ccccc2)c2ccco2)CN1`, the inhibition constant Ki was found to be 215 µM.

As for `C[C@@H]1NC(=O)[C@H](C)NC(=O)[C@@H]([C@@H](Nc2ccccc2)c2ccccc2)CNC1=O`, the inhibitory constant (Ki) was found to be 220 µM.

As for `O=C1CNC(=O)[C@@H]([C@@H](Nc2ccccc2)c2ccccc2)CN1`, the inhibition constant (Ki) was found to be 140 µM.

The target of another experiment is T2, Low molecular weight protein-tyrosine phosphatase A (Mycobacterium tuberculosis) (UniProt P9WIA1).
T2 sequence (whole entry): T1 sequence (P9WIA1 whole entry)
Description: Binding affinity to Mycobacterium tuberculosis recombinant protein tyrosine phosphatase A by circular dichroism spectral analysis. Summed up:
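Far-UV CD of recombinant MPtpA at 25 °C in Tris buffer, 10 mm quartz cell. Spectra taken over 195–240 nm at 50 nm/min with 4 s response. Buffer blank containing the ligand subtracted. Protein:peptide ratio titrated from 2:1 up to 1:6. Changes followed at the α-helix minima, 208 and 222 nm, and a binding constant was derived from the titration.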
A general note: CD spectra are sensitive to the conformation of chiral molecules.
Consider `O=C1CC[C@H](C(=O)O)NC(=O)[C@@H]([C@@H](Nc2ccccc2)c2ccccc2)CN1`, for which the Kb is 8.5 ×10⁴ /M.

With `O=C1CNC(=O)CNC(=O)[C@@H]([C@@H](Nc2ccccc2)c2ccccc2)CN1`, the Kb was 4.7 ×10⁴ /M.

Turning to `C[C@@H]1NC(=O)[C@H](C)NC(=O)[C@H](C)NC(=O)[C@@H]([C@@H](Nc2ccccc2)c2ccccc2)CNC1=O`, the Kb was 3.3 ×10⁴ /M.

Take `O=C1CNC(=O)[C@H](Cc2ccc(O)cc2)NC(=O)[C@@H]([C@@H](Nc2ccccc2)c2ccccc2)CN1`: the Kb stood at 1.2 ×10⁵ /M.

On to `O=C1CNC(=O)CNC(=O)[C@@H]([C@@H](Nc2ccccc2)c2ccco2)CN1`, for which the Kb turned out to be 2.95 ×10⁴ /M.

Regarding `C[C@@H]1NC(=O)[C@H](C)NC(=O)[C@@H]([C@@H](Nc2ccccc2)c2ccccc2)CNC1=O`, the Kb was 1.1 ×10⁴ /M.

For `O=C1CNC(=O)[C@@H]([C@@H](Nc2ccccc2)c2ccccc2)CN1`, the Kb was determined as 3.6 ×10⁴ /M.

For a further experiment, the target named is T2, Low molecular weight protein-tyrosine phosphatase A (Mycobacterium tuberculosis). Briefly: Binding affinity to Mycobacterium tuberculosis recombinant protein tyrosine phosphatase A by fluorescence quenching assay. Summed up:
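Intrinsic tryptophan fluorescence of MPtpA, held at 2 µM, recorded at 20 °C in a 10 mm quartz cuvette. Emission maximum at 340 nm followed during titration with the peptide, up to a 1:10 protein:peptide ratio. Data fitted to Stern–Volmer (F0/F = 1 + Ksv[Q]) and Scatchard plots to give quenching and binding constants.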
On to `O=C1CC[C@H](C(=O)O)NC(=O)[C@@H]([C@@H](Nc2ccccc2)c2ccccc2)CN1`, for which the Kb was 8.89 ×10⁴ /M.

`O=C1CNC(=O)CNC(=O)[C@@H]([C@@H](Nc2ccccc2)c2ccccc2)CN1`: the Kb worked out at 4.87 ×10⁴ /M.

As to `C[C@@H]1NC(=O)[C@H](C)NC(=O)[C@H](C)NC(=O)[C@@H]([C@@H](Nc2ccccc2)c2ccccc2)CNC1=O`, the Kb was 3.27 ×10⁴ /M.

Consider `O=C1CNC(=O)[C@H](Cc2ccc(O)cc2)NC(=O)[C@@H]([C@@H](Nc2ccccc2)c2ccccc2)CN1`, for which the Kb stood at 1.5 ×10⁵ /M.

In the case of `O=C1CNC(=O)CNC(=O)[C@@H]([C@@H](Nc2ccccc2)c2ccco2)CN1`, the Kb worked out at 2.99 ×10⁴ /M.

For `C[C@@H]1NC(=O)[C@H](C)NC(=O)[C@@H]([C@@H](Nc2ccccc2)c2ccccc2)CNC1=O`, the Kb worked out at 1 ×10⁴ /M.

`O=C1CNC(=O)[C@@H]([C@@H](Nc2ccccc2)c2ccccc2)CN1`: the Kb was 3.41 ×10⁴ /M.
